From paper PMC2922024 (Neuroscience letters, 2010)
Positions of bridges follow the written chain, without caps; N, C: chain ends. Residues, ends and D or L forms follow the SMILES beside them.

B1: nerve growth factor (protein, UniProt P01139 122-241, looked up)
Beta-nerve growth factor: SSTHPVFHMGEFSVCDSVSVWVGDKTTATDIKGKEVTVLAEVNINNSVFRQYFFETKCRASNPVESGCRGIDSKHWNSYCTTTHTFVKALTTDEKQAAWRFIRIDTACVCVLSRKATRRG
modifications: Beta-nerve growth factor

Key:
[1] = Free GsMTx4 in media with or without serum; format: in vitro ADME
PC12 cells = test: Neurite outgrowth from PC12 cells; format: cell-based, rat; conditions: NGF 50 ng/ml alone, 48 h
Summary of the method: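 Rat PC12 cells were grown in high-glucose DMEM with 10% FBS, penicillin/streptomycin and 10 mM Hepes at 37 °C in 5% CO2. They were seeded at 4 × 10^4 per well, adhered overnight, then left untreated or given NGF (50 ng/ml final) for 48 h. Phase-contrast images were scored blinded: three random fields per well, at least 4 wells, fields of more than 10 cells, at least 250 cells per experiment. The percentage was calculated per image, and the longest neurite per bearing cell was averaged. Groups were compared by one-way ANOVA with Tukey–Kramer.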

Molecule | free concentration ([1]; culture media with 10% serum, mean (total) concentration 100 μM GsMTx4) | free drug concentration in media as share of the total ([1]; media with 10% serum) | length of the longest neurite per NBC (PC12 cells; untreated approximately 10 μm) | percentage of neurite bearing cells (PC12 cells; untreated ~1%)
CC(C)C[C@@H]1NC(=O)[C@@H](NC(=O)CN)CSSC[C@@H]2NC(=O)[C@@H]3CSSC[C@@H](C(=O)N[C@@H](CC(N)=O)C(=O)N[C@@H](Cc4ccccc4)C(=O)N[C@@H](CO)C(=O)N[C@@H](Cc4ccccc4)C(N)=O)NC(=O)[C@H](CC(C)C)NC(=O)[C@H](CCCCN)NC(=O)[C@H](Cc4ccccc4)NC(=O)[C@H](CC(C)C)NC(=O)[C@H](CCCCN)NC(=O)[C@H](CO)NC(=O)[C@H](CSSC[C@H](NC(=O)[C@H](CCCCN)NC(=O)[C@H](Cc4c[nH]c5ccccc45)NC(=O)[C@H](Cc4c[nH]c5ccccc45)NC(=O)[C@H](Cc4ccccc4)NC(=O)[C@H](CCC(=O)O)NC1=O)C(=O)N[C@@H](CC(N)=O)C(=O)N1CCC[C@H]1C(=O)N[C@@H](CC(N)=O)C(=O)N[C@@H](CC(=O)O)C(=O)N[C@@H](CC(=O)O)C(=O)N[C@@H](CCCCN)C(=O)N3)NC(=O)[C@H](CCCCN)NC(=O)[C@H](CC(C)C)NC(=O)[C@H](CCCCN)NC(=O)[C@@H]1CCCN1C(=O)[C@H](CCCNC(=N)N)NC2=O [GsMTx4] (H-GCLEFWWKCNPNDDKCCRPKLKCSKLFKLCNFSF-NH2; disulfide 2-17, 9-23, 16-30) | ~ 5 μM | about 5% | – | –
B1 | – | – | ~ 20 μm | ~ 20%
